Compounds with a hit are over-represented: about 1% of the library has one in this group of screens.
AP ELISA ortho – alternative pathway complement inhibition, orthogonal assay; Human serum alternative complement pathway, LPS-coated ELISA, C3 deposition; tested in compound mixtures; inhibition, % at 5 µM; 62,000 compounds, 0.08% hits; AID 1235;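 active means inhibition above 30% in each of the two pooled mixtures holding the compound, so the lower value exceeds 30%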;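 further: 0% = serum in Mg-EGTA without compound and 100% = EDTA serum blank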
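Test system: human serum alternative complement pathway, C3 deposition on LPS-coated wells; also added: Plate-bound LPS; doses: 5 µM per compound in ten-compound mixtures; schedule: 1 h at 37 °C; detection: Anti-C3 ELISA, OD 450 nm; evaluation: percent inhibition of C3 deposition onto LPS; repeats: two pool placements per compound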
FXIa mix inh – factor XIa (human) inhibition, mixture screen. inhibition, % at 5 µM. purified FXIa, fluorogenic substrate, pooled mixtures. 62,000 compounds, 0.19% hits. AID 680;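 further: each value is inhibition by a whole ten-compound pool holding the compound; 0% = enzyme with no mixture and 100% = wells lacking enzyme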
FXIIa inh mix – factor XIIa (human) inhibition, mixture screen | P00748 | purified FXIIa, fluorogenic substrate, pooled mixtures | inhibition, % at 5 µM | 62,000 compounds, 0.2% hits | AID 684;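 further: 0% = enzyme without compound and 100% = no enzyme blank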
Target sequence (P00748 20-372 limits assumed): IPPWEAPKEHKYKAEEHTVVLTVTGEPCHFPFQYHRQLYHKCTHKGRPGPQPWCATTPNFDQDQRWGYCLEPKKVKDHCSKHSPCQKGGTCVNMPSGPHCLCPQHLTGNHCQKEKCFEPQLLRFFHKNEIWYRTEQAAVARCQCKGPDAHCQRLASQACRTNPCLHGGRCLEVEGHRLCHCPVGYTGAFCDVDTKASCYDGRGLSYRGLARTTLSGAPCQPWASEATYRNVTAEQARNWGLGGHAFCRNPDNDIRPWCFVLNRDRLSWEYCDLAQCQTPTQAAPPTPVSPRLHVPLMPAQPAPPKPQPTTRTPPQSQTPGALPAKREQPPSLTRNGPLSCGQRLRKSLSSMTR
Target sequence (P00748 373-615 limits assumed): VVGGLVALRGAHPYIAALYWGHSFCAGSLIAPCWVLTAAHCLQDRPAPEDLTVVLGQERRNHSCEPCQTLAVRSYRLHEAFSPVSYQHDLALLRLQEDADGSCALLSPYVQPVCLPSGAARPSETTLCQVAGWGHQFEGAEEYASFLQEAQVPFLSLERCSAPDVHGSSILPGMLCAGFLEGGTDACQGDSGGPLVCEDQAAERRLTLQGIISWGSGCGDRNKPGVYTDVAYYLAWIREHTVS
BAP1 block – human BAP1 deubiquitinase inhibition; Q92560; recombinant BAP1, Ub-AMC hydrolysis fluorescence kinetic; hits give low values; calls only at 20 µM; 72,000 compounds, 0.48% hits; AID 436;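 active means activity remaining at or below 50% of control, provided the compound also passes the data quality filters; inactive means the rest, including low values that fail the filters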;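 further: 100% = DMSO wells rate and 0% = substrate alone blank rate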
HePTP inh – human HePTP phosphatase inhibition | recombinant HePTP phosphatase activity, OD absorbance | inhibition, % at 20 µM | 110,000 compounds, 0.64% hits; in the data active means inhibition above about 50%;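 further: plate controls were vehicle for no effect and reference inhibitor for full effect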
Starred values were filed as active, the others as inactive; i = inactive; x = no result given; + = active, no number; ! = not active in a repeat. Unless noted, no stated cut-off is given here; in the data, active means inhibition above about 20% (passing the limit was not always enough); inactive means the rest.

SMILES	AP ELISA ortho	FXIa mix inh	FXIIa inh mix	BAP1 block	HePTP inh
O=C(CNC(=O)c1cccs1)NCCN1CCN(c2ccccc2F)CC1	1	21*	9	i	14
O=C(O)/C=C/c1cccc(N2C(=O)C=CC2=O)c1	x	x	x	x	89*
CCOC(=O)c1ccc(NC(=O)C(CC)(CC)C(=O)OCC)cc1	12	1	50*	i	-6
NS(=O)(=O)c1ccc(NC(=O)c2c(Cl)cccc2Cl)cc1	x	x	x	x	104*
Cc1c(-c2cccc(Cl)c2)nc2ccccc2c1C(=O)O	x	x	x	x	105*
CC(=O)c1ccc(-n2nncc2C(C)(C)C)cc1	13	1	34*	x	6
O=C(CCC(=O)N/N=C/c1cc(Br)ccc1O)N/N=C\c1cc(Br)ccc1O	x	x	x	x	-1
CCOC(=O)C1=C(C)N=c2s/c(=C\c3ccc([N+](=O)[O-])o3)c(=O)n2C1c1ccc(OC)cc1 (stereo unspecified)	x	x	x	x	52*
COc1ccc(NC(=O)COc2ccc(C(C)(C)c3ccccc3)cc2)c(OC)c1	x	x	x	x	102*
Nc1ncnc2c1[nH]c(=S)n2[C@@H]1O[C@H](CO)[C@H](O)C1O (stereo partly specified)	x	x	x	x	-5
Cc1cccc(OCC(O)CN2C(=O)NC(C)(C)C2=O)c1 (stereo unspecified)	x	x	x	x	104*
O=C(N=Nc1c(O)n(CN2CCCC2)c2ccccc12)c1ccccc1Br	x	x	x	x	-1
CCc1ccc2oc(-c3cccc(NC(=O)c4ccccc4C)c3)nc2c1	x	x	x	x	2
CC1=NN(c2ccc(Cl)c(Cl)c2)C(=O)/C1=C/c1ccco1	x	x	x	x	5
O=C(/C=C/c1ccc(F)cc1)N1CCN(c2cccc(Cl)c2)CC1	x	x	x	x	104*
Cc1ccc2[nH]c3nc(N/N=C/c4cc(Br)c(O)c(Br)c4)nnc3c2c1	x	x	x	x	2
Cc1ccc(C)n1/N=C1\NC(=O)CS1	x	x	x	x	99*
NC1=NC(=O)/C(=C/c2ccc(-c3ccc([N+](=O)[O-])cc3Br)o2)S1	x	x	x	x	100*
CC(=O)NC1CCN(C(=O)N2CCCC2)CC1	37*	0	4	i	5
CCC(C)C(NCc1cccc(C)c1)C(=O)O (stereo unspecified)	11	16	1	i	9
O=C(CN1C(=O)/C(=C\c2ccccc2F)SC1=S)Nc1ccc(C(=O)O)cc1	x	x	x	x	53*
O=C(Nc1ccc(-n2cnnn2)cc1)C1CCC1	-4	7	20*	i	8
CC(C)Sc1nc2ccc(N3C(=O)c4ccccc4C3=O)cc2s1	x	x	x	x	5
O=C1NC(=S)N(c2ccc(Cl)cc2)C(=O)/C1=C/C=C/c1ccccc1	x	x	x	x	62*
CC(C)(C)c1cnnn1-c1ccc(/C=C/C(=O)c2ccccc2)cc1	x	x	x	x	10
SMILES	AP ELISA ortho	FXIa mix inh	FXIIa inh mix	BAP1 block	HePTP inh
NC(=O)c1cc(NS(=O)(=O)c2ccc(F)cc2)ccc1Cl	x	x	x	x	-1
O=S(=O)(c1ccccc1)c1ccccc1/C=N\O	-14	-4	25*	i	-1
COc1cc(/C=C2/SC(=S)N(CC(=O)O)C2=O)cc(Cl)c1O	x	x	x	x	98*
O=C(c1cc(-c2cccs2)nc2ccccc12)N1CCN(c2ccccc2)CC1	x	x	x	x	0
CNc1ccc([N+](=O)[O-])cc1N/C=C1\CCc2ccccc2C1=O	x	x	x	x	104*
O=C(O)c1cc(-c2cccs2)nc2ccccc12	x	x	x	x	92*
CCOC(=O)c1c(NC(=O)c2cccs2)sc2c1CC(C)(C)OC2	10	21*	-20	x	11
NC(=O)c1ccc(NC(=O)C2CCCC2)cc1	x	x	x	x	8
Cc1ccc([N+](=O)[O-])cc1/C=C1/C=C(c2ccccc2)OC1=O	x	x	x	x	1
COc1ccccc1-c1nc(-c2ccc(Br)cc2)no1	11	3	29*	i	4
COC(=O)c1c(C)nc2n(Cc3ccccc3Cl)c3ccccc3n12	x	x	x	x	2
CCCn1c(NCc2ccc(C)o2)nc2ccccc21	-2	26*	10	i	10
Cc1ccc2c(c1)c1c3n2CCN(C(=O)c2ccc([N+](=O)[O-])cc2)C3CCC1 (stereo unspecified)	x	x	x	x	4
COc1ccc(CNC(=O)C(NS(=O)(=O)c2ccc3c(c2)CCCN3C(C)=O)C(C)C)cc1 (stereo unspecified)	10	-3	2	i	3
CN(CC(=O)N1CC=C(c2ccccc2)CC1)S(=O)(=O)c1ccc2c(c1)c(=O)n(C)c(=O)n2C	20	-6	0	i	1
COc1ccc2c(c1)c(C(C)=O)c(C)n2-c1cccc(Br)c1	x	x	x	i	x
O=C(CCCN1C(=O)c2ccccc2C1=O)Nc1ccccc1C(=O)N1CCCCC1	x	x	x	x	78*
O=C(Nc1cccnc1)c1ccc(CN(c2ccccc2)S(=O)(=O)c2ccccc2)cc1	x	x	x	x	104*
O=C1NCC(Cn2c3ccccc3c3ccccc32)O1 (stereo unspecified)	x	x	x	x	104*
Cn1c2c(c(=O)n(C)c1=O)C(c1cc3c(cc1Br)OCO3)CC(=O)N2 (stereo unspecified)	32*	5	6	i	-18
O=C1c2ccc(-c3ccc4c(c3)C(=O)N(c3ccccn3)C4=O)cc2C(=O)N1c1ccccn1	x	x	x	x	12
O=c1c(-c2ccco2)[n+]([O-])c2ccccc2n1OCc1ccccn1	9	29*	-16	i	6
COc1ccc(C2CC(=O)C3=C(C2)Nc2ccccc2NC3c2ccccc2C(F)(F)F)cc1OC (stereo unspecified)	x	x	x	x	6
Cc1ccc(NC(=O)Cc2nn(C)c(=O)c3ccccc23)cc1F	1	14	20*	i	7
Cc1cc(C)c(N2C(=O)NC(=O)/C(=C/c3ccc([N+](=O)[O-])o3)C2=O)c(C)c1	x	x	x	x	76*
SMILES	AP ELISA ortho	FXIa mix inh	FXIIa inh mix	BAP1 block	HePTP inh
Cc1cc(C)nc(Sc2c(C)nn(-c3ccccc3)c2C)n1	5	3	-2	i	11
CCc1nnc(NC(=O)C2CCCC2)s1	x	x	x	x	-7
CCC(C)Sc1nc2c(cnn2-c2ccc(C)c(C)c2)c(=O)[nH]1 (stereo unspecified)	13	-5	-18	i	2
O=C(O)CCCCCN1C(=O)/C(=C2/C(=O)N(CC(=O)O)c3ccccc32)SC1=S	x	x	x	x	6
CC(=O)Nc1ccc(N2C(=O)c3ccc(C(=O)c4cccc([N+](=O)[O-])c4)cc3C2=O)cc1	x	x	x	x	7
COc1cccc(-n2cnc3cccc(N)c32)c1	-1	4	-19	i	92*!
COc1ccc(C2/C(=C(\O)c3ccccc3)C(=O)C(=O)N2CCN(C)C)cc1 (stereo unspecified)	x	x	x	x	-17
Cc1ccc(C(C)C)c(OCC(=O)Nc2ccc(OC(F)(F)F)cc2)c1	x	x	x	x	83*
N#Cc1ccc(Oc2ccccc2N2C(=O)C3C4C=CC(C4)C3C2=O)cc1 (stereo unspecified)	x	x	x	i	x
Cc1nnc(NC(=O)c2cc(-c3cccs3)nc3ccccc23)s1	x	x	x	x	102*
C=CCNC(=O)NS(=O)(=O)c1ccc(C)cc1	-1	22*	2	i	10
Cc1onc(-c2ccccc2Cl)c1C(=O)N1CCN(c2ccccc2)CC1	15	0	10	i	2
O=C(NCc1n[nH]c(=S)n1-c1ccc(Br)cc1)c1ccc(S(=O)(=O)N2CCCC2)cc1	x	x	x	i	x
CCn1cnc2sc(C(=O)N3CCN(Cc4ccc5c(c4)OCO5)CC3)c(C)c2c1=O	15	1	2	i	2

High-throughput results as filed in PubChem BioAssay.
